ChEMBL document CHEMBL1159100, “Synthesis and antibacterial activity of benzyl-[3-(benzylamino-methyl)-cyclohexylmethyl]-amine derivatives” (Bioorg Med Chem Lett, 2010)
≈ marks a conversion by molar mass, not a printed value.

Assays:
Escherichia coli = test: Antimicrobial activity against Escherichia coli after 24 hrs by microdilution assay; assay type: functional
Method in brief: (§1)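 NCCLS broth microdilution, final 100 µL. Bacteria grown in standard media to exponential phase. Compounds in 5% DMSO serially diluted; ~2–5 × 10^5 cells per well, 37 °C, 24 h, shaking 200 rpm. Growth read spectrophotometrically; percent survival relative to a drug-free 5% DMSO growth control; medium-only sterility control. MIC derived from survival data.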

Pseudomonas aeruginosa = test: Antimicrobial activity against Pseudomonas aeruginosa after 24 hrs by microdilution assay; assay type: functional; method in brief: as §1
Staphylococcus aureus = test: Antimicrobial activity against Staphylococcus aureus after 24 hrs by microdilution assay; assay type: functional; method in brief: as §1
[1] = tested on: Staphylococcus epidermidis; test: Antimicrobial activity against Staphylococcus epidermidis after 24 hrs by microdilution assay; assay type: functional; method in brief: as §1
[2] = Toxicity in human RBC assessed as hemolytic activity at 512 ug/ml; assay type: cell-based, Erythrocyte; conditions: red blood cells (RBC), read-out: Activity
Method in brief: (§2)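 Fresh human erythrocytes, 4% v/v in 35 mM phosphate buffer with 150 mM NaCl, incubated with test sample 1 h at 37 °C. After centrifugation, supernatant absorbance read at 414 nm. 0.1% Triton X-100 lysis taken as 100% hemolysis. Tested at concentrations up to 512 µg/mL.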

[3] = Toxicity in human RBC up to 512 ug/ml; assay type: cell-based; conditions: erythrocyte; method in brief: as §2

Compound | MIC (Escherichia coli) [µg/mL] | MIC (Pseudomonas aeruginosa) [µg/mL] | MIC (Staphylococcus aureus) [µg/mL] | MIC [1] [µg/mL] | hemolysis at 512 ug/ml [2] [%] | Activity [3]
CCCCc1ccc(CNCC2CCCC(CNCc3ccc(CCCC)cc3)C2)cc1 (configuration not stated) | 0.016 (≈ 0.0368 µM) | 0.002 (≈ 0.0046 µM) | 0.004 (≈ 0.0092 µM) | 0.004 (≈ 0.0092 µM) | 4 | –
CC(C)(C)c1ccc(CNCC2CCCC(CNCc3ccc(C(C)(C)C)cc3)C2)cc1 (configuration not stated) | 0.002 (≈ 0.0046 µM) | 0.004 (≈ 0.0092 µM) | 0.016 (≈ 0.0368 µM) | 0.008 (≈ 0.0184 µM) | 4 | –
c1ccc(CNCC2CCCC(CNCc3ccccc3)C2)cc1 (configuration not stated) | > 250 | > 250 | > 250 | > 250 | – | –
Clc1cccc(CNCC2CCCC(CNCc3cccc(Cl)c3)C2)c1 (configuration not stated) | > 250 | 0.125 (≈ 0.319 µM) | > 250 | 0.25 (≈ 0.639 µM) | – | Non-toxic
Cc1ccc(CNCC2CCCC(CNCc3ccc(C)c(C)c3)C2)cc1C (configuration not stated) | > 250 | 0.125 (≈ 0.33 µM) | > 250 | > 250 | – | Non-toxic
Cc1ccc(C)c(CNCC2CCCC(CNCc3cc(C)ccc3C)C2)c1 (configuration not stated) | > 250 | > 250 | > 250 | > 250 | – | –
Fc1ccc(CNCC2CCCC(CNCc3ccc(F)cc3)C2)cc1 (configuration not stated) | > 250 | > 250 | > 250 | > 250 | – | –
Fc1cccc(CNCC2CCCC(CNCc3cccc(F)c3)C2)c1 (configuration not stated) | > 250 | > 250 | > 250 | > 250 | – | –
CCc1ccc(CNCC2CCCC(CNCc3ccc(CC)cc3)C2)cc1 (configuration not stated) | > 250 | 0.125 (≈ 0.33 µM) | > 250 | 0.25 (≈ 0.66 µM) | 0.5 | –
CC(C)c1ccc(CNCC2CCCC(CNCc3ccc(C(C)C)cc3)C2)cc1 (configuration not stated) | > 250 | 0.125 (≈ 0.307 µM) | > 250 | 0.125 (≈ 0.307 µM) | 4 | –
Clc1cccc(Cl)c1CNCC1CCCC(CNCc2c(Cl)cccc2Cl)C1 (configuration not stated) | > 250 | > 250 | > 250 | > 250 | – | Non-toxic

The next lines start with results.

MIC (Escherichia coli) [µg/mL] | MIC (Pseudomonas aeruginosa) [µg/mL] | MIC (Staphylococcus aureus) [µg/mL] | MIC [1] [µg/mL] | Compound | hemolysis at 512 ug/ml [2] [%] | Activity [3]
> 250 | 0.032 (≈ 0.0818 µM) | 0.025 (≈ 0.0639 µM) | 0.065 (≈ 0.166 µM) | Clc1ccc(CNCC2CCCC(CNCc3ccc(Cl)cc3)C2)cc1 (configuration not stated) | – | Non-toxic
> 250 | 0.5 (≈ 1.43 µM) | > 250 | 1 (≈ 2.85 µM) | Cc1ccc(CNCC2CCCC(CNCc3ccc(C)cc3)C2)cc1 (configuration not stated) | – | Non-toxic
> 250 | 1 (≈ 2.85 µM) | > 250 | 1 (≈ 2.85 µM) | Cc1cccc(CNCC2CCCC(CNCc3cccc(C)c3)C2)c1 (configuration not stated) | – | Non-toxic
> 250 | 1 (≈ 2.64 µM) | > 250 | 0.25 (≈ 0.66 µM) | Cc1cc(C)cc(CNCC2CCCC(CNCc3cc(C)cc(C)c3)C2)c1 (configuration not stated) | – | Non-toxic
> 250 | > 250 | > 250 | > 250 | Cc1ccc(CNCC2CCCC(CNCc3ccc(C)cc3C)C2)c(C)c1 (configuration not stated) | – | –
> 250 | > 250 | 0.02 (≈ 0.0485 µM) | > 250 | O=[N+]([O-])c1cccc(CNCC2CCCC(CNCc3cccc([N+](=O)[O-])c3)C2)c1 (configuration not stated) | – | –
> 250 | 0.125 (≈ 0.26 µM) | > 250 | 0.125 (≈ 0.26 µM) | Brc1cccc(CNCC2CCCC(CNCc3cccc(Br)c3)C2)c1 (configuration not stated) | – | Non-toxic
> 250 | 0.032 (≈ 0.0666 µM) | > 250 | 0.125 (≈ 0.26 µM) | Brc1ccc(CNCC2CCCC(CNCc3ccc(Br)cc3)C2)cc1 (configuration not stated) | – | Non-toxic
0.016 (≈ 0.0393 µM) | 0.016 (≈ 0.0393 µM) | > 250 | 0.016 (≈ 0.0393 µM) | CCCc1ccc(CNCC2CCCC(CNCc3ccc(CCC)cc3)C2)cc1 (configuration not stated) | 4 | –
> 250 | > 250 | > 250 | > 250 | Cc1ccccc1CNCC1CCCC(CNCc2ccccc2C)C1 (configuration not stated) | – | Non-toxic
0.001 (≈ 0.00225 µM) | – | 0.01 (≈ 0.0225 µM) | 0.02 (≈ 0.045 µM) | CN(C)[C@@H]1C(O)=C(C(N)=O)C(=O)[C@@]2(O)C(O)=C3C(=O)c4c(O)cccc4[C@@](C)(O)[C@H]3C[C@@H]12 [TETRACYCLINE] | – | –
